Laboratory results: PMC5026420 (Science Advances, 2016)
Numbering of substitutions follows the chain as printed. Where two headings read alike, the source gives them in different places.

Legend:
CckA_ΔTM [1] = biological target: T1, CckA_ΔTM (Caulobacter vibrioides, UniProt Q9X688); assay: CckA phosphorylation assay by autoradiography; type: biochemical, Caulobacter crescentus; details: for net CckA_ΔTM~P after addition of effector: ADP or c-di-GMP added after 30 min of incubation with 500 μM ATP
T1 sequence (Q9X688 72-691): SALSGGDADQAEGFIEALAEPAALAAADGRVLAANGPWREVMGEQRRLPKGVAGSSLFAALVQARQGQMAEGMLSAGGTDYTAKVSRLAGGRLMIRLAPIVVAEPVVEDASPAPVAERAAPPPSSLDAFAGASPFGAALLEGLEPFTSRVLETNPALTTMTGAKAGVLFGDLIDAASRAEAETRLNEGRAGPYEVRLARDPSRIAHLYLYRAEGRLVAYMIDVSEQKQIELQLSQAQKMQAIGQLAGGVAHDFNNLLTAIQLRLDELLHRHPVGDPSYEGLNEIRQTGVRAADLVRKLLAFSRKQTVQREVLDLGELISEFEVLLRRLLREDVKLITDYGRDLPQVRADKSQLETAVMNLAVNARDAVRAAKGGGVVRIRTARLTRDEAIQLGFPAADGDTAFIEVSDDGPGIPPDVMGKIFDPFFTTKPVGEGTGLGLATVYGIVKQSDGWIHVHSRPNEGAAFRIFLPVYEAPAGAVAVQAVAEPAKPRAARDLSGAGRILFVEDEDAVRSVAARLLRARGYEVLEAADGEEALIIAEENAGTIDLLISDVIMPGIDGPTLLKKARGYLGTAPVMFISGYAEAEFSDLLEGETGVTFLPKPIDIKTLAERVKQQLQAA
Summary of the method: (§1)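 MBP-tagged CckA_ΔTM (residues S72–A691) or its point mutants are incubated at room temperature with 500 μM ATP plus 5 μCi γ32P-ATP. Further nucleotides are added at set times. Where applicable, ATP is converted to ADP with 1.5 U hexokinase and 5 mM D-glucose. Reactions are stopped in SDS sample buffer and run on 10% SDS gels. Wet gels are exposed to a phosphor screen (0.5–3 h) and scanned.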

CckA_ΔTM [2] = biological target: T1, CckA_ΔTM; assay: Global fit of kinetic model to CckA_ΔTM phosphorylation progress curves; type: biochemical, Caulobacter crescentus; details: simulations; rate with which the data can be fit
Summary of the method: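 Progress curves of net CckA_ΔTM~P come from radiolabelled ATP reactions, with ADP or c-di-GMP added to aliquots after 30 min. The curves were globally fitted to a kinetic model using standard first- and second-order reaction kinetics, set up as a system of coupled ordinary differential equations. Rate parameters such as kr are taken from that global fit.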

CckA_CA = biological target: T2, CckA_CA (Caulobacter vibrioides, UniProt Q9X688); assay: ITC ligand binding to CckA_CA; set-up: species or system Caulobacter crescentus
T2 sequence (Q9X688 379-545): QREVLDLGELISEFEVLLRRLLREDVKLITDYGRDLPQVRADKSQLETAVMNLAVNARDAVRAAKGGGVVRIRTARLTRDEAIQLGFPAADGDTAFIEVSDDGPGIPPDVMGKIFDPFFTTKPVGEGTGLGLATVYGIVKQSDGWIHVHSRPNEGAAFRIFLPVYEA
Summary of the method: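 Protein was expressed in E. coli Rosetta (DE3), induced with 0.1 mM IPTG at 22°C, and purified by Ni-NTA then gel filtration (30 mM Tris-HCl pH 7.5, 100 mM NaCl, 5 mM MgCl2). Isothermal titration calorimetry was run at 25 or 12°C, stirring 300 rpm, 200 s preinjection delay, 250 s recording interval. Data were fitted to a single-site model, refitted with N fixed at 1.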

CckA_ΔTM G318A = biological target: T3, CckA_ΔTM G318A (Caulobacter vibrioides, UniProt Q9X688, G318A); assay: CckA phosphorylation assay by autoradiography, G318A; type: biochemical, Caulobacter crescentus; details: 15 min of ATP incubation, 75 μM c-di-GMP
T3 sequence (Q9X688 72-691 G318A): T1 sequence (Q9X688 72-691) with G247A
Summary of the method: as §1

CckA_ΔTM G515D = biological target: T4, CckA_ΔTM G515D (Caulobacter vibrioides, UniProt Q9X688, G515D); assay: CckA phosphorylation assay by autoradiography, G515D; type: biochemical, Caulobacter crescentus; details: 15 min of ATP incubation, 75 μM c-di-GMP
T4 sequence (Q9X688 72-691 G515D): T1 sequence (Q9X688 72-691) with G444D
Summary of the method: as §1

CckA_ΔTM Y514D = details: cited from earlier work
CckA_ΔTM W523A = details: cited from earlier work
CckA_ΔTM F539A = details: cited from earlier work

SMILES | net CckA_ΔTM~P after addition of effector (CckA_ΔTM [1]) | rate of debinding (kr) (CckA_ΔTM [2]) | Kd (CckA_CA; read-out: Kd, AMPPNP binding, - c-di-GMP, 12°C) | Kd (CckA_CA; read-out: Kd, c-di-GMP binding, Fig. 3C (in the presence of 5 mM ADP or AMPPNP)) | net CckA phosphorylation with effector present throughout (CckA_ΔTM [1]; 15 min of ATP incubation, 75 μM c-di-GMP) | response of net phosphorylation to c-di-GMP (CckA_ΔTM G318A) | response of net phosphorylation to c-di-GMP (in vitro phenotype) (CckA_ΔTM G515D) | c-di-GMP binding in UV-cross-linking experiments (CckA_ΔTM Y514D) | c-di-GMP binding in UV-cross-linking experiments (CckA_ΔTM W523A) | c-di-GMP binding in UV-cross-linking experiments (CckA_ΔTM F539A)
Nc1ncnc2c1ncn2[C@@H]1O[C@H](COP(=O)(O)OP(=O)(O)O)[C@@H](O)[C@H]1O [ADP, adenosine diphosphate] | dose-dependent boost in dephosphorylation | 10^−2 to 10^−3 s^−1 |  |  |  |  |  |  |  | 
Nc1ncnc2c1ncn2[C@@H]1O[C@H](COP(=O)(O)OP(=O)(O)NP(=O)(O)O)[C@@H](O)[C@H]1O [AMPPNP] |  |  | ~10 µM |  |  |  |  |  |  | 
Nc1nc2c(ncn2[C@@H]2O[C@@H]3COP(=O)(O)O[C@H]4[C@@H](O)[C@H](n5cnc6c(=O)[nH]c(N)nc65)O[C@@H]4COP(=O)(O)O[C@H]3[C@H]2O)c(=O)[nH]1 [c-di-GMP, cyclic di–guanosine monophosphate] | efficiently and rapidly dephosphorylated |  |  | ~20 µM | effectively blocked | virtually no response | identical to that of G318A | lack of c-di-GMP binding | lack of c-di-GMP binding | lack of c-di-GMP binding
